Test results taken from paper PMC3158287 (Nature chemical biology, 2011).
Substitutions are numbered along the chain they refer to. Read-outs that look alike come from different tables or passages of the source.

What was measured:
ORP4L-Myc-His = biological target: T1, ORP4L-Myc-His (Homo sapiens, UniProt Q969R2); experiment: [3H]25-OHC charcoal-dextran binding assay, ORP4L-Myc-His
T1 sequence (Q969R2 1-916): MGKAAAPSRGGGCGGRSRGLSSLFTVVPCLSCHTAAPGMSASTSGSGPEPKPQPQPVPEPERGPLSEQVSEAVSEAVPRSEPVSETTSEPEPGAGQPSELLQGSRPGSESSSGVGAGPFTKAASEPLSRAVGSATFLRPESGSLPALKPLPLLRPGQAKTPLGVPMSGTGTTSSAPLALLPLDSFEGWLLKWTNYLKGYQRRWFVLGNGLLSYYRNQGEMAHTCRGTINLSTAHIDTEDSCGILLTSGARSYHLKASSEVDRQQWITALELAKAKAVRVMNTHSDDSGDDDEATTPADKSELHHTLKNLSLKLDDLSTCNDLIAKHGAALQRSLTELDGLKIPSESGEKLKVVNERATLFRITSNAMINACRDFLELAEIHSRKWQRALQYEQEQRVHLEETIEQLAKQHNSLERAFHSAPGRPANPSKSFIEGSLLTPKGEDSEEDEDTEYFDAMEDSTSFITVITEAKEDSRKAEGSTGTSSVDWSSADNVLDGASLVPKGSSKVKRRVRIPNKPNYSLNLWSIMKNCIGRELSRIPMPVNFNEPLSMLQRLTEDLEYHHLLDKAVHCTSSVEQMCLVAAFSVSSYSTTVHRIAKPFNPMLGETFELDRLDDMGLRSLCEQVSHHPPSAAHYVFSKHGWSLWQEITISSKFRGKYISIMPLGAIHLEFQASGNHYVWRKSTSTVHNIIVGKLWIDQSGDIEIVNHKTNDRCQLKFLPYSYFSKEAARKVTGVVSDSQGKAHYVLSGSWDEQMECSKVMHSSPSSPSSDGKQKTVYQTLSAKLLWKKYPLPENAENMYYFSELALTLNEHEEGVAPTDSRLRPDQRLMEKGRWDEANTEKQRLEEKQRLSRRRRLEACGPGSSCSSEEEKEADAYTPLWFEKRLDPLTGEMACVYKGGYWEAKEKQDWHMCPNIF

OSBP^M446W = biological target: T2, OSBP^M446W (Homo sapiens, UniProt P22059, M446W); experiment: [3H]25-OHC binding assay, OSBP M446W mutant
T2 sequence (P22059 1-807 M446W): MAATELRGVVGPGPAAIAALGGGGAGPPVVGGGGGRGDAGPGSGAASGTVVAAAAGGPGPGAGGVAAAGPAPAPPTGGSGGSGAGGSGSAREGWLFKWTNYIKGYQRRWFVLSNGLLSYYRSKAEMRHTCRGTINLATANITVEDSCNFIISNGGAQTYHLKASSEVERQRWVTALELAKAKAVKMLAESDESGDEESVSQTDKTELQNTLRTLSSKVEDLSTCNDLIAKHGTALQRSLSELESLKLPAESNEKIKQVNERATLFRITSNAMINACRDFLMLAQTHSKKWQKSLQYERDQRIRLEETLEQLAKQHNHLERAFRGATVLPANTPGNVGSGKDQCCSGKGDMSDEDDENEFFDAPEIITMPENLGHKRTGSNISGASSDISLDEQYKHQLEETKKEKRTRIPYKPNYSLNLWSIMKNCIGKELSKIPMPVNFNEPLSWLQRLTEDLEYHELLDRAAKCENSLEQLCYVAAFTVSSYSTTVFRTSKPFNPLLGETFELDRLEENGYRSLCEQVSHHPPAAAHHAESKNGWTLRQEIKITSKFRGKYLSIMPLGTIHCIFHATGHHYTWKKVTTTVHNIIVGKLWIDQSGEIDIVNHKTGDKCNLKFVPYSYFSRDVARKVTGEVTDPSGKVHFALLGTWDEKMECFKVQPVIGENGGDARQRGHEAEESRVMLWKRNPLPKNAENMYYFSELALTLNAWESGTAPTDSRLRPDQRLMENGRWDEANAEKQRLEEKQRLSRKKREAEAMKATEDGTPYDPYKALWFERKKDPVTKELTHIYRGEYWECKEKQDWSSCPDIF

OSBP^V582M = biological target: T3, OSBP^V582M (Homo sapiens, UniProt P22059, V582M); experiment: [3H]25-OHC binding assay, OSBP V582M mutant
T3 sequence (P22059 1-807 V582M): T2 sequence (P22059 1-807 M446W) with W446M, V582M

HCT-116 p21^−/− cells = experiment: Cell viability assay, HCT-116 p21-/-; format: cell-based, human; conditions: GI50 after 48 h
Procedure, shortened: (§1)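 HCT-116 p21+/+ and p21−/− cells were seeded in 96-well plates and rested 24 h. A time-zero plate was read with CellTiter-Blue (resazurin) after 90 min at 37 °C, fluorescence 544 nm ex / 590 nm em. Serially diluted test compound was added as 4× solution. Viability was re-read at 48 h and GI50 derived. For coadministration, 10 μM 25-OHC was added with test compound at 250 nM or 10 nM.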

[1] = test system: HeLa cells overexpressing wild-type OSBP; experiment: Overexpression-viability assay, wild-type OSBP-Myc-His; format: cell-based, human; conditions: 48 h, versus lacZ
HCT-116 cells = experiment: Suppression of antiproliferative activity by 25-OHC coadministration; format: cell-based, human
Procedure, shortened: as §1

SMILES	Ki (ORP4L-Myc-His; read-out: Ki, ORP4L-Myc-His, competition with 20 nM [3H]25-OHC, mean ± s.d.)	Ki (OSBP^M446W; read-out: Ki, OSBP^M446W, competition with [3H]25-OHC, mean ± s.d.)	Ki (OSBP^V582M; read-out: Ki, OSBP^V582M, competition with [3H]25-OHC, mean ± s.d.)	p21^−/− selectivity of growth inhibition (HCT-116 p21^−/− versus wild-type) (HCT-116 p21^−/− cells)	Desensitization factor by OSBP overexpression (relative GI30) [1]	Growth inhibition when administered alone (HCT-116 cells; 10 nM, HCT-116 cells, 48 h)	Effect of 10 μM 25-OHC coadministration on growth inhibition (HCT-116 cells; HCT-116 cells, 250 nM cephalostatin 1 or 10 nM OSW-1)	Factor by which affinity for ORP4L is lower than affinity for OSBP (ORP4L-Myc-His; ratio of Ki values ORP4L / OSBP)	Ki (OSBP^M446W)	Ki (OSBP^V582M)	Effect of 25-OHC coadministration on antiproliferative activity (HCT-116 cells; HCT-116 and HeLa cell lines)
COc1ccc(C(=O)O[C@H]2[C@H](O[C@@H]3[C@@H](OC(C)=O)[C@H](O[C@H]4C[C@H]5[C@@H]6CC=C7C[C@@H](O)CC[C@]7(C)[C@H]6CC[C@]5(C)[C@@]4(O)[C@H](C)C(=O)CCC(C)C)OC[C@@H]3O)OC[C@@H](O)[C@@H]2O)cc1 [OSW-1]	54 ± 11 nM	18 nM	46 nM	selectively growth-inhibitory	2–5	> 75%	nearly complete desensitization				
CC(C)=CCC/C(C)=C/Cc1c(O)cc(/C=C/c2cc(O)c3c(c2)C[C@@H]2C(C)(C)[C@H](O)[C@H](O)C[C@@]2(C)O3)cc1O [schweinfurthin A]				selectively growth-inhibitory	2–5			~ 40	60 nM	37 nM	desensitized cells to schweinfurthin A, although to a lesser degree
